Data as given in ChEMBL document CHEMBL4680218, “Design and synthesis of tripeptidyl furylketones as selective inhibitors against the β5 subunit of human 20S proteasome” (Eur J Med Chem, 2020).

What was measured:
[1] = molecular target: T1, Proteasome Macropain subunit MB1 (Homo sapiens, UniProt P28074); experiment: Inhibition of chymotrypsin-like activity of human 20S proteasome beta5 subunit using Suc-LLVY-Glo as substrate incubated for 2 hrs followed by substrate addition and measured for 10 mins by bioluminescent assay
T1 sequence (P28074 whole entry): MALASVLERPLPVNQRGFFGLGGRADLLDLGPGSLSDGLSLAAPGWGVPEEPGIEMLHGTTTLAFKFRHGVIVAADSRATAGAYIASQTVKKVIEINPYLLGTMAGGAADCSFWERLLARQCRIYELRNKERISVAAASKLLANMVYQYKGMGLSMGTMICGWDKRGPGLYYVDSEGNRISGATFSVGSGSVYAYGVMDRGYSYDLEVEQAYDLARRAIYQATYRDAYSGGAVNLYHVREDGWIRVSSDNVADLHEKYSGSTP
Summary of the method: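 Human constitutive 20S proteasome (1 μg/mL) was combined with compound serially diluted in 10 mM HEPES pH 7.6, with final DMSO 1% (v/v). After 2 h at 25 °C, Suc-LLVY-Glo (CT-L), Z-LRR-Glo (T-L) or Z-nLPnLD-Glo (C-L) reagent was added. Luminescence was read over 10 min, and IC50 was taken from inhibition rates.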

[2] = molecular target: T2, Proteasome Macropain subunit MB1 (Homo sapiens) (UniProt P28074); experiment: Inhibition of chymotrypsin-like activity of human 20S proteasome beta5 subunit at 50 uM using Suc-LLVY-Glo as substrate incubated for 2 hrs followed by substrate addition and measured for 10 mins by bioluminescent assay relative to control; settings: time 130.0 min
T2 sequence (whole entry): T1 sequence (P28074 whole entry)
Summary of the method: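 Human constitutive 20S proteasome (1 µg/mL) was incubated with compound for 2 h at 25 °C in 10 mM HEPES pH 7.6 with 1% DMSO final. Suc-LLVY-Glo substrate was then added, and luminescence was read over 10 min. Inhibition rate was calculated against the uninhibited signal.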

IC50 [1] [µM] | inhibition [2] [%] | Structure (SMILES)
45.6 | > 50 | CC(C)C[C@H](NC(=O)[C@H](C)NC(=O)[C@H](Cc1ccccc1)NC(=O)OC(C)(C)C)C(=O)c1ccco1
> 50 | > 50 | CC(C)C[C@H](NC(=O)[C@H](Cc1ccc(Cl)cc1)NC(=O)[C@H](Cc1ccccc1)NC(=O)OCc1ccccc1)C(=O)c1ccco1
7.26 | > 50 | COc1ccc(C[C@H](NC(=O)[C@H](Cc2ccccc2)NC(=O)c2ccccc2[N+](=O)[O-])C(=O)N[C@@H](CC(C)C)C(=O)c2ccco2)cc1
3.12 | > 50 | Cc1ccc(S(=O)(=O)N[C@@H](CC(=O)NCC(C)C)C(=O)N[C@@H](C)C(=O)N[C@@H](CC(C)C)C(=O)c2ccco2)cc1
> 50 | > 50 | COc1ccc(C[C@H](NC(=O)[C@H](Cc2ccccc2)NC(=O)c2ccccc2Br)C(=O)N[C@@H](CC(C)C)C(=O)c2ccco2)cc1
> 50 | > 50 | COc1ccc(C[C@H](NC(=O)[C@H](Cc2ccccc2)NC(=O)c2ccccc2OC)C(=O)N[C@@H](CC(C)C)C(=O)c2ccco2)cc1
> 50 | > 50 | CC(C)C[C@H](NC(=O)[C@H](C)NC(=O)[C@H](Cc1ccccc1)NC(=O)OCc1ccccc1)C(=O)c1ccco1
4.16 | > 50 | COC[C@H](NC(=O)[C@H](Cc1ccccc1)NC(=O)OCc1ccccc1)C(=O)N[C@@H](CC(C)C)C(=O)c1ccco1
5.86 | > 50 | COC[C@H](NC(=O)[C@H](Cc1ccc(OC)cc1)NC(=O)OC(C)(C)C)C(=O)N[C@@H](CC(C)C)C(=O)c1ccco1
5.63 | > 50 | Cc1ccc(S(=O)(=O)N[C@@H](CC(=O)NCC(C)(C)C)C(=O)N[C@@H](C)C(=O)N[C@@H](CC(C)C)C(=O)c2ccco2)cc1
13.9 | > 50 | CC(=O)N[C@@H](Cc1ccccc1)C(=O)N[C@@H](Cc1ccc(O)cc1)C(=O)N[C@@H](CC(C)C)C(=O)c1ccco1
50 | > 50 | COc1ccc(C[C@H](NC(=O)OC(C)(C)C)C(=O)N[C@@H](Cc2ccc(Cl)cc2)C(=O)N[C@@H](CC(C)C)C(=O)c2ccco2)cc1
6.3 | > 50 | Cc1ccc(S(=O)(=O)N[C@@H](CC(=O)NCCC(C)C)C(=O)N[C@@H](C)C(=O)N[C@@H](CC(C)C)C(=O)c2ccco2)cc1
> 50 | > 50 | COc1ccc(C[C@H](NC(=O)[C@H](Cc2ccccc2)NC(=O)c2cnccn2)C(=O)N[C@@H](CC(C)C)C(=O)c2ccco2)cc1
2.33 | > 50 | Cc1ccc(S(=O)(=O)N[C@@H](Cc2ccccc2)C(=O)N[C@@H](Cc2ccc(O)cc2)C(=O)N[C@@H](CC(C)C)C(=O)c2ccco2)cc1
4.56 | > 50 | CC(C)C[C@H](NC(=O)[C@H](Cc1ccc(O)cc1)NC(=O)[C@H](Cc1ccc(O)cc1)NC(=O)c1ccc(CO)cc1)C(=O)c1ccco1
3.19 | > 50 | COc1ccc(C[C@H](NC(=O)[C@H](Cc2ccccc2)NC(=O)c2ccccc2C)C(=O)N[C@@H](CC(C)C)C(=O)c2ccco2)cc1
7.26 | > 50 | CC(C)C[C@H](NC(=O)[C@H](Cc1ccc(O)cc1)NC(=O)[C@H](Cc1ccc(Cl)cc1)NC(=O)OC(C)(C)C)C(=O)c1ccco1
14.3 | > 50 | COC[C@H](NC(=O)[C@H](Cc1ccccc1)NC(=O)OC(C)(C)C)C(=O)N[C@@H](CC(C)C)C(=O)c1ccco1
> 50 | > 50 | COC[C@H](NC(=O)[C@H](CC(=O)NCCC(C)C)NS(=O)(=O)c1ccc(C)cc1)C(=O)N[C@@H](CC(C)C)C(=O)c1ccco1
8.25 | > 50 | COc1ccc(C[C@H](NC(=O)c2cnccn2)C(=O)N[C@@H](Cc2ccc(O)cc2)C(=O)N[C@@H](CC(C)C)C(=O)c2ccco2)cc1
12 | > 50 | COc1ccc(C[C@H](NC(=O)OC(C)(C)C)C(=O)N[C@@H](C)C(=O)N[C@@H](CC(C)C)C(=O)c2ccco2)cc1
